Results as given in ChEMBL document CHEMBL1145853, “Design, synthesis, and biological evaluation of cytotoxic 11-alkenylindenoisoquinoline topoisomerase I inhibitors and indenoisoquinoline-camptothecin hybrids” (2003).

What was measured:
OVCAR-3 = test: Cytotoxic concentration against human ovarian OVCAR-3 cell line growth inhibition; assay type: functional
MDA-MB-435 = test: Cytotoxic concentration against human breast MDA-MB-435 cell line growth inhibition; assay type: functional
UACC-62 = test: Cytotoxic concentration against human melanoma UACC-62 cell line growth inhibition; assay type: functional
SN12C = test: Cytotoxic concentration against human renal SN12C cell line growth inhibition; assay type: functional
SF-539 = test: Cytotoxic concentration against human CNS SF-539 cell line growth inhibition; assay type: functional
HCT-116 = test: Cytotoxic concentration against human colon HCT116 cell line growth inhibition; assay type: functional
DU-145 = test: Cytotoxic concentration against human prostate DU-145 cell line growth inhibition; assay type: functional
HOP-62 = test: Cytotoxic concentration against human lung HOP-62 cell line growth inhibition; assay type: functional
[1] = molecular target: T1, DNA topoisomerase 1 (Homo sapiens) (UniProt P11387); test: Activity to produce DNA topoisomerase I-mediated DNA cleavage at concentration up to 10 uM; +++, greater activity than the parent compound 2
T1 sequence (whole entry): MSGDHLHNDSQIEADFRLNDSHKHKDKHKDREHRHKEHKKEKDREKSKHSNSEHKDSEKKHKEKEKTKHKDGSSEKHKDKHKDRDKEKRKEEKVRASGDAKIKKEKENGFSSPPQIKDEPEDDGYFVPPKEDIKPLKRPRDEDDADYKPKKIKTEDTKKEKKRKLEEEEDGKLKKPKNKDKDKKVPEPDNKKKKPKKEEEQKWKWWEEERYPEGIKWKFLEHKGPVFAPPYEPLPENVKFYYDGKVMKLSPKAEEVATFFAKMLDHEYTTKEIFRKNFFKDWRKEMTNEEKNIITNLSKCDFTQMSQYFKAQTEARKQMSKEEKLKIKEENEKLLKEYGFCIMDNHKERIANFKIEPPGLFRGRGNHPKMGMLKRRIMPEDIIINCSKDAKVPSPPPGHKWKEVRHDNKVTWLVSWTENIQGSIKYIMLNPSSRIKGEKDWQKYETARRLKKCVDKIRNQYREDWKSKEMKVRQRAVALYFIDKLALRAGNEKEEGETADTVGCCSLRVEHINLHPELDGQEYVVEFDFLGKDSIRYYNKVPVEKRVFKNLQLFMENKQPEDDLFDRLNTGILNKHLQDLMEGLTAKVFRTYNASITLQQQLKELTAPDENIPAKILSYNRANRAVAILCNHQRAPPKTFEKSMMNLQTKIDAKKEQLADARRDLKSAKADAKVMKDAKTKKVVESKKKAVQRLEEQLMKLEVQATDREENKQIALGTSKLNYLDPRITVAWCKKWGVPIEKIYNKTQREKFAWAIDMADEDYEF
Summary of the method: (§1)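 Human recombinant top1, purified from baculovirus, was incubated for 30 min at 22 °C with the drug at up to 10 μM. The substrate was a 161 bp PvuII/HindIII fragment of pBluescript SK(-), 3'-end-labeled at the HindIII site by Klenow fill-in with [α-32P]dGTP, about 50 000 dpm per reaction. Reactions were stopped with SDS (0.5% final) and run on denaturing 16% polyacrylamide/7 M urea gels. Cleavage was scored semiquantitatively.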

Cancer cell lines = test: Mean graph midpoint for growth inhibition of all human cancer cell lines; assay type: functional
[2] = molecular target: T1, DNA topoisomerase 1 (Homo sapiens); test: Activity to produce DNA topoisomerase I-mediated DNA cleavage at concentration up to 10 uM; summary of the method: as §1
[3] = molecular target: T1, DNA topoisomerase 1 (Homo sapiens); test: Activity to produce DNA topoisomerase I-mediated DNA cleavage at concentration up to 10 uM; +, indicates weak activity; summary of the method: as §1

Activity [1]	Activity [2]	Activity [3]	Structure (SMILES)	GI50 (OVCAR-3)	GI50 (MDA-MB-435)	GI50 (UACC-62)	GI50 (SN12C)	GI50 (SF-539)	GI50 (HCT-116)	GI50 (DU-145)	GI50 (HOP-62)	MGM (Cancer cell lines)
			COc1cc2c3c(n(C)c(=O)c2cc1OC)-c1cc2c(cc1/C3=C\CCCCBr)OCO2	> 100 µM	> 100 µM	> 100 µM	> 100 µM					
greater activity than compound 2			COc1cc2c3c(n(C)c(=O)c2cc1OC)-c1cc2c(cc1/C3=C/CCN)OCO2	0.56 µM	1.8 µM	0.2 µM	0.58 µM	0.42 µM	0.028 µM	0.37 µM	0.071 µM	0.34 µM
			COc1cc2c3c(n(C)c(=O)c2cc1OC)-c1cc2c(cc1C3=O)OCO2		96 µM	4.2 µM	68 µM	41 µM	35 µM	37 µM	1.3 µM	20 µM
			O=c1c2ccccc2cc2n1Cc1cc3ccccc3nc1-2 [ROSETTACIN]	39.8 µM	41.8 µM	97.2 µM	> 100 µM	66.7 µM	32.7 µM	> 100 µM	68.2 µM	
			COc1cc2c3c(n(C)c(=O)c2cc1OC)-c1cc2c(cc1/C3=C/CCCCCBr)OCO2									7.8 µM
	0		COc1cc2c3c(n(C)c(=O)c2cc1OC)-c1cc2c(cc1/C3=C\CCCBr)OCO2	58.1 µM	> 100 µM	11.4 µM	> 100 µM	30 µM	37.8 µM	67.8 µM	19.4 µM	
		Weak activity	COc1cc2c3c(n(C)c(=O)c2cc1OC)-c1cc2c(cc1/C3=C\CCCCl)OCO2		> 100 µM		> 100 µM					
		indicates weak activity	COc1cc2cc3n(c(=O)c2cc1OC)Cc1cc2ccccc2nc1-3 [DIMETHOXYAROMATHECIN]	> 100 µM	> 100 µM	> 100 µM	> 100 µM	> 100 µM	57.3 µM	> 100 µM	> 100 µM	
	0		COc1cc2c3c(n(C)c(=O)c2cc1OC)-c1cc2c(cc1/C3=C/CCCI)OCO2	22.8 µM	5.2 µM	3.5 µM	8.8 µM	4.3 µM	0.56 µM	28.7 µM	27.6 µM	
